The values below come from paper PMC3371134 (Journal of Neurochemistry, 2012).

“Also recorded” adds a separate entry of the source. Like-named read-outs stand apart in the source and are kept apart here.

One series relates to calcineurin B (CnB). Briefly: Yeast two-hybrid. The format is binding, mouse. Particulars: LexA and VP16 fusions, lacZ reporter, X-gal. In outline:
(§1)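 Mouse coding sequences (from brain cDNA) were cloned as galactose-inducible LexA and VP16 fusions and co-transformed into S260 yeast, selected on glucose Trp−/Ura− plates. Colonies on filters were switched to galactose for induction, then assayed for lacZ with X-gal. Autoactivation was checked against LexA/VP16 control vectors. Blue within 1 h was scored positive; blue at 2–4 h was scored weak.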

A further series deals with centrin 2 (Cetn2). Briefly: Yeast two-hybrid. The format is binding, mouse. The settings on record: LexA and VP16 fusions, lacZ reporter, X-gal. An outline of the steps:
as §1

The subject of series [1] is calmodulin-like 4 (Calml4). The series is described as follows: Yeast two-hybrid. The format is binding, mouse. Particulars: LexA and VP16 fusions, lacZ reporter, X-gal. An outline of the steps:
as §1

The subject of a further series is calneuron 1 (Caln1). Briefly: Yeast two-hybrid. The format is binding, mouse. The settings on record: LexA and VP16 fusions, lacZ reporter, X-gal. An outline of the steps:
as §1

A further series has as its system calmodulin-Sepharose. The series is described as follows: CaM-Sepharose pulldown of Myc-tagged proteins expressed in COS-7 cells. The format is binding. The settings on record: for CaM-Sepharose pulldown, calcium-replete: 5mM CaCl2; for CaM-Sepharose pulldown, calcium-replete / CaM-Sepharose pulldown, calcium-poor: TX-buffer pH 6.9, overnight at 4°C, anti-Myc western blot; for calcium dependence of CaM binding / overall CaM binding: 5mM CaCl2 or 5mM EGTA, summary in Discussion; for CaM-Sepharose pulldown, calcium-poor: 5mM EGTA. An outline of the steps: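 Myc-tagged mouse constructs (from brain cDNA) were expressed in COS-7 cells, grown in DMEM/10% FBS at 37°C and transfected at 80% confluency with 3 μg plasmid. After 48 h, cells were lysed 30 min at 4°C in TX-buffer (50 mM Tris-HCl pH 6.9, 0.5% Triton X-100, protease inhibitors). Cleared lysate was incubated overnight at 4°C with CaM-Sepharose, then washed 3× and detected by SDS-PAGE/anti-Myc (9E10) western blot with ECL.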
(Immunoblotting shows a protein as a band on a membrane.)

The test system of another series is CaM. The settings on record: ref Putkey et al., 2008; cited from earlier work.
The conditions of series [2]: cited from earlier work.

With “PEP-19: calmodulin binding IQ motif protein, 62 amino acids”, the “interaction with CnB in Y2H” value with calcineurin B (CnB) was “no binding was detected”. Moreover, the “interaction with Cetn2 in Y2H” value with centrin 2 (Cetn2) is listed as “no binding was detected”. The “interaction with Calml4 in Y2H” value in series [1] is listed as “no binding was detected”. In addition, the “interaction with Caln1 in Y2H” value with calneuron 1 (Caln1) is listed as “no binding was detected”. Further, in the series with calmodulin-Sepharose, the “CaM-Sepharose pulldown, calcium-replete” value is “associate weakly in high calcium; also recorded: interacted weakly or not at all with CaM-Sepharose under calcium-replete conditions”; the “calcium dependence of CaM binding / overall CaM binding” value is “binds preferentially to calcium-free CaM”; the “CaM-Sepharose pulldown, calcium-poor” value is recorded as “bind to CaM-Sepharose in calcium-poor (Eg) conditions; also recorded: bind CaM in low calcium conditions”. Besides, the “role of acidic region (EEFDIDMDAPETE) in CaM binding” value in the series with CaM is “dispensable for CaM binding”. Further, in series [2] (NMR and circular dichroism, ref Dickerson, 2004, Dickerson et al., 2006, Kleerekoper and Putkey, 2009), the structure in solution result is “disordered in solution although it has a propensity to helix formation”.

As for “neurogranin: calpacitin IQ motif protein, 78 amino acids”, the “interaction with CnB in Y2H” value in the series on calcineurin B (CnB) is recorded as “no binding was detected”. Further, the “interaction with Cetn2 in Y2H” value in the series on centrin 2 (Cetn2) is “no binding was detected”. For the same substance, the “interaction with Calml4 in Y2H” value in series [1] is reported as “no binding was detected”. Also, the “interaction with Caln1 in Y2H” value in the series on calneuron 1 (Caln1) is “no binding was detected”. In addition, in the series on calmodulin-Sepharose, the “CaM-Sepharose pulldown, calcium-replete” value was “associate weakly in high calcium”; the “calcium dependence of CaM binding / overall CaM binding” value is listed as “strong CaM binder”; the “CaM-Sepharose pulldown, calcium-poor” value was “bind to CaM-Sepharose in calcium-poor (Eg) conditions; also recorded: bind CaM in low calcium conditions”. In series [2] (ref Cui et al., 2003, Ran et al.), the structure in solution entry was “disordered in solution”.
